Legend:
Format in all cases: functional
Pseudomonas aeruginosa [1] = assay: Potentiation of ciprofloxacin-induced antibacterial activity against MDR/XDR Pseudomonas aeruginosa isolate 91433 devoid of GyrA T83I mutant assessed as fold reduction in ciprofloxacin MIC at 9 uM incubated for 18 hrs by broth microdilution method
Klebsiella pneumoniae [2] = assay: Potentiation of minocycline-induced antibacterial activity against Klebsiella pneumoniae 113254 assessed as fold reduction in minocycline MIC at 4.1 uM incubated for 18 hrs by broth dilution method
Summary of the method: (§1)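 Antibiotic MIC determined by CLSI broth microdilution (MHB, 5 × 10^5 CFU/mL, 18 h, 37 °C), once alone and once with a fixed concentration of the adjuvant. Potentiation is the ratio of the antibiotic MIC alone to its MIC in the presence of the adjuvant.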

Acinetobacter baumannii [3] = assay: Potentiation of minocycline-induced antibacterial activity against […] Acinetobacter baumannii ATCC 17978 assessed as fold reduction in minocycline MIC at 4.1 uM incubated for 18 hrs by broth dilution method
Summary of the method: (§2)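 CLSI broth microdilution. Overnight cultures were set to 0.5 McFarland in saline, diluted 1:50 in Mueller-Hinton broth to a final 5 × 10^5 CFU/mL, and incubated 18 h at 37 °C against 2-fold antibiotic dilutions. A fixed adjuvant level was present throughout. MIC = lowest concentration with no visible turbidity, confirmed at 590 nm. Potentiation = fold drop in antibiotic MIC versus antibiotic alone.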

Enterobacter cloacae [4] = assay: Potentiation of rifampicin-induced antibacterial activity against Enterobacter cloacae 117029 assessed as fold reduction in rifampicin MIC at 4.1 uM incubated for 18 hrs by broth dilution method; summary of the method: as §1
Pseudomonas aeruginosa [5] = assay: Potentiation of rifampicin-induced bactericidal activity in MDR/XDR Pseudomonas aeruginosa isolate PA259-96918 harboring GyrA T83I mutant assessed as complete eradication of bacteria at 4 ug/ml incubated for 4 hrs in presence of 1 to 4 ug/ml rifampicin by time kill curve assay
Summary of the method: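 Time-kill assay against XDR P. aeruginosa PA259. Overnight culture adjusted to 0.5 McFarland in saline, diluted 1:50 in LB. Incubated at 37 °C for 24 h with rifampicin and adjuvant, alone or combined at various concentrations. Aliquots taken at intervals, serially diluted in PBS and plated on LB agar. Colonies counted after 20 h at 37 °C. Untreated cells as control.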

Escherichia coli [6] = assay: Synergistic antibacterial activity against Escherichia coli ATCC 25922 assessed as fractional inhibitory concentration index in presence of minocycline incubated for 18 hrs by broth dilution method
Summary of the method: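 Checkerboard titration of the adjuvant against the antibiotic, run under the CLSI microdilution conditions (MHB, 5 × 10^5 CFU/mL, 18 h, 37 °C). Each agent's FIC is its MIC in combination divided by its MIC alone; FICI is the sum of the two FICs. FICI ≤0.5 was read as synergy, >0.5–4.0 as no interaction, and >4.0 as antagonism.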

Acinetobacter baumannii [7] = assay: Antimicrobial activity against multidrug-resistant Acinetobacter baumannii ATCC 17978 incubated for 18 hrs by broth dilution method; conditions: ATCC 17978, 18 h
Summary of the method: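 Broth microdilution per CLSI: overnight cultures set to 0.5 McFarland in saline, diluted 1:50 in Mueller-Hinton broth to a final 5 × 10^5 CFU/mL, added to 2-fold serial dilutions, incubated 18 h at 37 °C; MIC is the lowest concentration without visible turbidity, confirmed at 590 nm.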

Enterobacter cloacae [8] = assay: Potentiation of minocycline-induced antibacterial activity against Enterobacter cloacae 117029 assessed as fold reduction in minocycline MIC at 4.1 uM incubated for 18 hrs by broth dilution method; summary of the method: as §1
Escherichia coli [9] = assay: Potentiation of rifampicin-induced antibacterial activity against Escherichia coli 94474 assessed as fold reduction in rifampicin MIC at 4.1 uM incubated for 18 hrs by broth dilution method; summary of the method: as §2
Klebsiella pneumoniae [10] = assay: Potentiation of rifampicin-induced antibacterial activity against Klebsiella pneumoniae 113250 assessed as fold reduction in rifampicin MIC at 4.1 uM incubated for 18 hrs by broth dilution method; summary of the method: as §1
Escherichia coli [11] = assay: Potentiation of rifampicin-induced antibacterial activity against Escherichia coli ATCC 25922 assessed as fold reduction in rifampicin MIC at 2.0 uM incubated for 18 hrs by broth dilution method; summary of the method: as §1
Escherichia coli [12] = assay: Potentiation of minocycline-induced antibacterial activity against Escherichia coli 94474 assessed as fold reduction in minocycline MIC at 4.1 uM incubated for 18 hrs by broth dilution method; summary of the method: as §1
Acinetobacter baumannii [13] = assay: Synergistic antibacterial activity against multidrug-resistant Acinetobacter baumannii AB110193 assessed as fractional inhibitory concentration index in presence of rifampicin incubated for 18 hrs by broth dilution method
Pseudomonas aeruginosa [14] = assay: Potentiation of rifampicin-induced antibacterial activity against MDR/XDR Pseudomonas aeruginosa isolate 91433 devoid of GyrA T83I mutant assessed as fold reduction in rifampicin MIC at 7.5 uM incubated for 18 hrs by broth microdilution method; summary of the method: as §2
Acinetobacter baumannii [15] = assay: Synergistic antibacterial activity against multidrug-resistant Acinetobacter baumannii AB030 assessed as fractional inhibitory concentration index in presence of rifampicin incubated for 18 hrs by broth dilution method
Pseudomonas aeruginosa [16] = assay: Potentiation of moxifloxacin-induced antibacterial activity against wild type Pseudomonas aeruginosa PAO1 assessed as fold reduction in moxifloxacin MIC at 7.5 uM incubated for 18 hrs by broth microdilution method; summary of the method: as §2
Pseudomonas aeruginosa [17] = assay: Potentiation of minocycline-induced antimicrobial activity against MDR/XDR Pseudomonas aeruginosa isolate 100036 harboring GyrA Thr83Ile mutant assessed as minocycline MIC80 incubated for 18 hrs by broth microdilution method (reference value: 32 microg/ml); conditions: isolate 100036, 18 h
Pseudomonas aeruginosa [18] = assay: Potentiation of rifampicin-induced antimicrobial activity against MDR/XDR Pseudomonas aeruginosa isolate 101243 devoid of GyrA Thr83Ile mutant assessed as rifampicin MIC50 incubated for 18 hrs by broth microdilution method (reference value: 8 microg/ml); conditions: isolate 101243, 18 h
Pseudomonas aeruginosa [19] = assay: Potentiation of rifampicin-induced antimicrobial activity against MDR/XDR Pseudomonas aeruginosa isolate 100036 harboring GyrA Thr83Ile mutant assessed as rifampicin MIC50 incubated for 18 hrs by broth microdilution method (reference value: 8 microg/ml); conditions: isolate 100036, 18 h
Klebsiella pneumoniae [20] = assay: Potentiation of rifampicin-induced antibacterial activity against Klebsiella pneumoniae 116381 assessed as fold reduction in rifampicin MIC at 7.5 uM incubated for 18 hrs by broth dilution method; summary of the method: as §1
Acinetobacter baumannii [21] = assay: Potentiation of rifampicin-induced antibacterial activity against multidrug-resistant Acinetobacter baumannii AB027 assessed as fold reduction in rifampicin MIC at 7.5 uM incubated for 18 hrs by broth dilution method; summary of the method: as §2
Pseudomonas aeruginosa [22] = assay: Potentiation of moxifloxacin-induced antibacterial activity against MDR/XDR Pseudomonas aeruginosa isolate PA260-97103 harboring GyrA T83I mutant assessed as fold reduction in moxifloxacin MIC at 7.5 uM incubated for 18 hrs by broth microdilution method; summary of the method: as §2
Acinetobacter baumannii [23] = assay: Potentiation of rifampicin-induced antibacterial activity against multidrug-resistant Acinetobacter baumannii AB030 assessed as fold reduction in rifampicin MIC at 7.5 uM incubated for 18 hrs by broth dilution method; summary of the method: as §2
Pseudomonas aeruginosa [24] = assay: Potentiation of ciprofloxacin-induced antibacterial activity against MDR/XDR Pseudomonas aeruginosa isolate 100036 harboring GyrA T83I mutant assessed as fold reduction in ciprofloxacin MIC at 7.5 uM incubated for 18 hrs by broth microdilution method

Compound: Cl.Cl.Cl.Cl.Cl.Cl.NC[C@H]1O[C@H](O[C@H]2[C@H](OCCCCCCCCCCN3CCN(Cc4cccc5ccccc45)CC3)[C@@H](O)[C@H](N)C[C@@H]2N)[C@H](N)C[C@@H]1O
- fold change (FC) (Pseudomonas aeruginosa [1]): 8

Compound: Cl.Cl.Cl.Cl.Cl.NC[C@H]1O[C@H](O[C@H]2[C@H](OCCCCCCCCCCCCN3CCN(c4cc5c(cc4F)c(=O)c(C(=O)O)cn5C4CC4)CC3)[C@@H](O)[C@H](N)C[C@@H]2N)[C@H](N)C[C@@H]1O
- fold change (FC) (Klebsiella pneumoniae [2]): 2
- fold change (FC) (Acinetobacter baumannii [3]): 2
- fold change (FC) (Enterobacter cloacae [4]): >=256
- Activity (Pseudomonas aeruginosa [5]): 100%
- fractional inhibitory concentration index (FICI) (Escherichia coli [6]): 0.504
- MIC (Acinetobacter baumannii [7]): 128 µg/mL
- fold change (FC) (Enterobacter cloacae [8]): 16
- fold change (FC) (Escherichia coli [9]): 256
- fold change (FC) (Klebsiella pneumoniae [10]): 128
- fold change (FC) (Escherichia coli [11]): 128
- fold change (FC) (Escherichia coli [12]): 16
- fractional inhibitory concentration index (FICI) (Acinetobacter baumannii [13]): 0.016 - 0.031

Compound: COc1c(N2C[C@@H]3CCCN(CCCCCCCCCCCCO[C@@H]4[C@@H](O)[C@H](N)C[C@H](N)[C@H]4O[C@H]4O[C@H](CN)[C@@H](O)C[C@H]4N)[C@@H]3C2)c(F)cc2c(=O)c(C(=O)O)cn(C3CC3)c12.Cl.Cl.Cl.Cl.Cl
- fold change (FC) (Pseudomonas aeruginosa [14]): 128
- fractional inhibitory concentration index (FICI) (Acinetobacter baumannii [15]): 0.031 - 0.281
- fold change (FC) (Pseudomonas aeruginosa [16]): 8
- MIC80 (Pseudomonas aeruginosa [17]): 1 µg/mL
- MIC50 (Pseudomonas aeruginosa [18]): 0.06 µg/mL
- MIC50 (Pseudomonas aeruginosa [19]): 0.06 µg/mL
- fold change (FC) (Klebsiella pneumoniae [20]): >=1024
- fold change (FC) (Acinetobacter baumannii [21]): 32
- fold change (FC) (Pseudomonas aeruginosa [22]): 64
- fold change (FC) (Acinetobacter baumannii [23]): 32
- fold change (FC) (Pseudomonas aeruginosa [24]): 2
